Assay [1] addresses T1, MAP kinase-interacting serine/threonine-protein kinase 1 (Homo sapiens, UniProt Q9BUB5). The experiment in a line: Inhibition of MNK1.
Target sequence in this assay (Q9BUB5 whole entry): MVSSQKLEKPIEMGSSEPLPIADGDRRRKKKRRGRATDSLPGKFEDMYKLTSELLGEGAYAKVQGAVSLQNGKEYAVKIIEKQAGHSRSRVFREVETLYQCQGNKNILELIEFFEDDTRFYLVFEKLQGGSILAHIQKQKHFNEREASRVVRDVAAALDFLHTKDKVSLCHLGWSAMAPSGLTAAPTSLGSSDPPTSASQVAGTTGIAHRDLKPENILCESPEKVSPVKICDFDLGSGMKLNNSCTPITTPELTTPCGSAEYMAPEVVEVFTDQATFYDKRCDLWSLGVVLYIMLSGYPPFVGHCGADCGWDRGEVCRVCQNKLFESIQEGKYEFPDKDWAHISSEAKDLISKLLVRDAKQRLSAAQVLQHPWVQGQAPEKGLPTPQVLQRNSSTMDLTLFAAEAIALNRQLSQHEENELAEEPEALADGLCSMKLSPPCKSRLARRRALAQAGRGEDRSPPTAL
Assay [2] concerns the target T1, MAP kinase-interacting serine/threonine-protein kinase 1. Put plainly: Inhibition of MNK1 at 5 uM. In a few lines:
(§1)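 Recombinant MNK1 (4 μg/mL) or MNK2 (0.7 μg/mL) final. Reaction contained 100 μM ATP and 300 μM eIF4E-derived peptide, run 60 min at 30 °C. ADP was detected by resorufin fluorescence. Tested at 5 μM in duplicate.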
Target sequence in this assay (Q9BUB5 whole entry, looked up): as the sequence (Q9BUB5 whole entry) above

Assay [3] addresses T2, MAP kinase-interacting serine/threonine-protein kinase 2 (Homo sapiens, UniProt Q9HBH9). The experiment in a line: Inhibition of MNK2 at 5 uM. Summed up:
as §1

In assay [4] the target is T2, MAP kinase-interacting serine/threonine-protein kinase 2. The experiment in a line: Inhibition of MNK2.
Assay [5] concerns the target RAC-alpha serine/threonine-protein kinase (Homo sapiens) (UniProt P31749). Put plainly: Inhibition of AKT1 at 5 uM. Summed up:
(§2)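 Single-concentration panel run at an outside kinase screening provider. The compound was tested at 5 μM in duplicate.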

In assay [6] the target is NUAK family SNF1-like kinase 1 (Homo sapiens) (UniProt O60285). The experiment in a line: Inhibition of ARK5 at 5 uM. Summed up: as §2
For assay [7], the system named is Serine/threonine-protein kinase B-raf (Homo sapiens), P15056 [V600E]. The experiment in a line: Inhibition of B-RAFV600E at 5 uM. In a few lines: as §2
The target in assay [8] is Casein kinase I isoform alpha (Homo sapiens) (UniProt P48729). Put plainly: Inhibition of CK1alpha1 at 5 uM. In a few lines: as §2
Assay [9] addresses Dual specificity tyrosine-phosphorylation-regulated kinase 1A (Homo sapiens) (UniProt Q13627). The experiment in a line: Inhibition of DYRK1A at 5 uM. In a few lines:
as §2

Assay [10] addresses Epidermal growth factor receptor (Homo sapiens) (UniProt P00533). Put plainly: Inhibition of EGFR at 5 uM. In a few lines: as §2
Assay [11] has as its target Mitogen-activated protein kinase 3 (Homo sapiens) (UniProt P27361). The experiment in a line: Inhibition of ERK1 at 5 uM. Summed up: as §2
Assay [12] addresses Focal adhesion kinase 1 (Homo sapiens) (UniProt Q05397). Put plainly: Inhibition of FAK at 5 uM. Summed up:
as §2

Assay [13] deals with Fibroblast growth factor receptor 1 (Homo sapiens) (UniProt P11362). The experiment in a line: Inhibition of FGFR1 at 5 uM. In a few lines: as §2
In assay [14] the target is Receptor-type tyrosine-protein kinase FLT3 (Homo sapiens) (UniProt P36888). Put plainly: Inhibition of FLT3 at 5 uM. Summed up: as §2
In assay [15] the target is Insulin-like growth factor 1 receptor (Homo sapiens) (UniProt P08069). Put plainly: Inhibition of IGF1R at 5 uM. Summed up:
as §2

The target in assay [16] is Inhibitor of nuclear factor kappa-B kinase subunit beta (Homo sapiens) (UniProt O14920). Put plainly: Inhibition of IKK-beta at 5 uM. In a few lines:
as §2

In assay [17] the target is Tyrosine-protein kinase JAK2 (Homo sapiens) (UniProt O60674). The experiment in a line: Inhibition of JAK2 at 5 uM. Summed up:
as §2

The target in assay [18] is Mast/stem cell growth factor receptor Kit (Homo sapiens) (UniProt P10721). The experiment in a line: Inhibition of KIT at 5 uM. Summed up: as §2
Assay [19] deals with Dual specificity mitogen-activated protein kinase kinase 1 (Homo sapiens) (UniProt Q02750). The experiment in a line: Inhibition of MEK1 at 5 uM. Summed up:
as §2

Assay [20] addresses Hepatocyte growth factor receptor (Homo sapiens) (UniProt P08581). The experiment in a line: Inhibition of MET at 5 uM. Summed up: as §2
Assay [21] has as its target Serine/threonine-protein kinase 4 (Homo sapiens) (UniProt Q13043). Put plainly: Inhibition of MST1 at 5 uM. In a few lines: as §2
The target in assay [22] is Mitogen-activated protein kinase 14 (Homo sapiens) (UniProt Q16539). The experiment in a line: Inhibition of p38alpha at 5 uM. In a few lines: as §2
Assay [23] has as its target Platelet-derived growth factor receptor alpha (Homo sapiens) (UniProt P16234). The experiment in a line: Inhibition of PDGFRalpha at 5 uM. Summed up: as §2
Assay [24] deals with Serine/threonine-protein kinase pim-1 (Homo sapiens) (UniProt P11309). The experiment in a line: Inhibition of PIM1 at 5 uM. In a few lines: as §2
The target in assay [25] is Serine/threonine-protein kinase pim-2 (Homo sapiens) (UniProt Q9P1W9). The experiment in a line: Inhibition of PIM2 at 5 uM. Summed up: as §2
The target in assay [26] is Ribosomal protein S6 kinase alpha-1 (Homo sapiens) (UniProt Q15418). Put plainly: Inhibition of RPS6KA1 at 5 uM. In a few lines:
as §2

Assay [27] concerns the target Serine/threonine-protein kinase Sgk1 (Homo sapiens) (UniProt O00141). The experiment in a line: Inhibition of SGK1 at 5 uM. Summed up: as §2
Assay [28] concerns the target 3-phosphoinositide-dependent protein kinase 1 (Homo sapiens) (UniProt O15530). Put plainly: Inhibition of PDK1 at 5 uM.

Each structure is given as a SMILES string.

Sequence of Mitogen-activated protein kinase 14 (Homo sapiens) (Q16539 whole entry): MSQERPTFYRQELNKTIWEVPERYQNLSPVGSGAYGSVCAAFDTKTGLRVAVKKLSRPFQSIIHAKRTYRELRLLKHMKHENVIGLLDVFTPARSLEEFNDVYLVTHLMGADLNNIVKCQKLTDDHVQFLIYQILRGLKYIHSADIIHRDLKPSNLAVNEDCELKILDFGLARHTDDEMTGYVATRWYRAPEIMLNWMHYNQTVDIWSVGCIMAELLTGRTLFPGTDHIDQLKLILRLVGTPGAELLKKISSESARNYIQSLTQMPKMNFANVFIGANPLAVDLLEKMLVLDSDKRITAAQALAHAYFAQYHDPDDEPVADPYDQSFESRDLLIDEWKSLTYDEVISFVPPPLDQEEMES
Sequence of Epidermal growth factor receptor (Homo sapiens) (P00533 whole entry): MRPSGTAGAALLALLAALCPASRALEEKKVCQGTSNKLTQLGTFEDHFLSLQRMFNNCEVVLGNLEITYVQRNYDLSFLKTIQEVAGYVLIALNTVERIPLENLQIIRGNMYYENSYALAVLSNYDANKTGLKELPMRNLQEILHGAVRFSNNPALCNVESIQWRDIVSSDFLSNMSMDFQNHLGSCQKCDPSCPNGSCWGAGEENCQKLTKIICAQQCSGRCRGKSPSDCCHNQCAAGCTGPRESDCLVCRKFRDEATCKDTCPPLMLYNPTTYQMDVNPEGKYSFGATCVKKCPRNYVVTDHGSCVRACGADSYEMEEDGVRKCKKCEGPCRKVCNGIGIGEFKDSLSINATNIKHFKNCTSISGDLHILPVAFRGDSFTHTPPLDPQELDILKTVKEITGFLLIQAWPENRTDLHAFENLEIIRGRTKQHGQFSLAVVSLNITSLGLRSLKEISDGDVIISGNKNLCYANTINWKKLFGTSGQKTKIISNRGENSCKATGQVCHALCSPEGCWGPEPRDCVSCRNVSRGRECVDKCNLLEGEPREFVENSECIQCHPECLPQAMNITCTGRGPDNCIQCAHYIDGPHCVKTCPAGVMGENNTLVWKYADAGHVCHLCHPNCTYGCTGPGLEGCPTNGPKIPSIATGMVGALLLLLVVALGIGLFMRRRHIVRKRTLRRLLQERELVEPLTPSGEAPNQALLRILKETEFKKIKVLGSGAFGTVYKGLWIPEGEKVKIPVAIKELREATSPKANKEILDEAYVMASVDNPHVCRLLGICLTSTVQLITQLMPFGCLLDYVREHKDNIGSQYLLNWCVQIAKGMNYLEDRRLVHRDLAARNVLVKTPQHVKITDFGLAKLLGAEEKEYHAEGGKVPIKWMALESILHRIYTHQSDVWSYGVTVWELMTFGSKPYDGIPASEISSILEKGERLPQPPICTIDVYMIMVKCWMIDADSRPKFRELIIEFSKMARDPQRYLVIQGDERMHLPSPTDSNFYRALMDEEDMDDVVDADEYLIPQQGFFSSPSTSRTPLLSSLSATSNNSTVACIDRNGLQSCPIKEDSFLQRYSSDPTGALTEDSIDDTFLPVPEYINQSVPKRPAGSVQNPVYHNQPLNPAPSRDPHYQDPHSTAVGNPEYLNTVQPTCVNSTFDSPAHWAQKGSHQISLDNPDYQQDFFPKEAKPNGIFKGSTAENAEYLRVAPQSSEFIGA
Sequence of Serine/threonine-protein kinase B-raf (Homo sapiens), P15056 [V600E] (P15056 whole entry V600E, canonical isoform): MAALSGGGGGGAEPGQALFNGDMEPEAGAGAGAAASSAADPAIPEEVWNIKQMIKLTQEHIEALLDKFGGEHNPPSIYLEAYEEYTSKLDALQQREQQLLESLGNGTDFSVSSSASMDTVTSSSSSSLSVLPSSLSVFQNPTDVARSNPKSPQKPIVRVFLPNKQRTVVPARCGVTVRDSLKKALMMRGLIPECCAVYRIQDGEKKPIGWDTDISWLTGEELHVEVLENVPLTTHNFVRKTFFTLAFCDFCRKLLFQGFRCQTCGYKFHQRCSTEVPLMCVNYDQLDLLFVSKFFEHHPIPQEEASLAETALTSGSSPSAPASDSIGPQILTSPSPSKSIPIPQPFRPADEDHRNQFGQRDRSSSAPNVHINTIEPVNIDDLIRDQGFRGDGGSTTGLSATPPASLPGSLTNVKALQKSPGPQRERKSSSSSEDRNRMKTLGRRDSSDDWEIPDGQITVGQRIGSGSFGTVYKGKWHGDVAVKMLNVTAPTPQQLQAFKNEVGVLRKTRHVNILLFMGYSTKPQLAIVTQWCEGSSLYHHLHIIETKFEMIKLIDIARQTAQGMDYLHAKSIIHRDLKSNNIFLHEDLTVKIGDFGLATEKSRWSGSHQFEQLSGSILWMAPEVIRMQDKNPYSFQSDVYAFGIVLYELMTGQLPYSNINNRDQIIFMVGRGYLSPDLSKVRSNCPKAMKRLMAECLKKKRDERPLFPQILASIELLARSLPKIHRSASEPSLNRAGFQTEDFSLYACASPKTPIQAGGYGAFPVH
Sequence of 3-phosphoinositide-dependent protein kinase 1 (Homo sapiens) (O15530 whole entry, looked up): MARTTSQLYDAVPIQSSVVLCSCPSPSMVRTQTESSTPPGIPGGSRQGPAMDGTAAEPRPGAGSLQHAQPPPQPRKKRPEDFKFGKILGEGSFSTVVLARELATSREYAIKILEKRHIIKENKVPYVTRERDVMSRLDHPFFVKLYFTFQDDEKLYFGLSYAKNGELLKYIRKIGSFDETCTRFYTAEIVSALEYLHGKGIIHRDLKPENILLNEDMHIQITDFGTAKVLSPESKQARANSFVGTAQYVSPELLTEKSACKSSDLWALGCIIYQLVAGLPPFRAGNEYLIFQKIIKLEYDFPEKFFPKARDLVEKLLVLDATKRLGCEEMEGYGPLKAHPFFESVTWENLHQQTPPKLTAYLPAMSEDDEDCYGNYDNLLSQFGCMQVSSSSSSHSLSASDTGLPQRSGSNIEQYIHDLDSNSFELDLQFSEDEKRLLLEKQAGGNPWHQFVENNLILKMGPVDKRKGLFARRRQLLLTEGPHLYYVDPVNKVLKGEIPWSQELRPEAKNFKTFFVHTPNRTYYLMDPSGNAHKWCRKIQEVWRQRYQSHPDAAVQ
Sequence of Dual specificity mitogen-activated protein kinase kinase 1 (Homo sapiens) (Q02750 whole entry): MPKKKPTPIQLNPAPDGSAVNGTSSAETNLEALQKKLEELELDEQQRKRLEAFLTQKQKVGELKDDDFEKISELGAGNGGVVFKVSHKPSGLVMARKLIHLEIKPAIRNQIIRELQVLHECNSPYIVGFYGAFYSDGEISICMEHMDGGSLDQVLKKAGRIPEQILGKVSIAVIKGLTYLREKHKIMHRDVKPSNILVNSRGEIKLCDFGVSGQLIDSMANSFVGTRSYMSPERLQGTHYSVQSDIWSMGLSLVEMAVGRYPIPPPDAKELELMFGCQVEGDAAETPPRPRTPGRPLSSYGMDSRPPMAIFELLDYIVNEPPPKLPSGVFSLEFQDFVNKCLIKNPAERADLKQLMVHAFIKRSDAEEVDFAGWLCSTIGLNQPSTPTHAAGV
Sequence of Platelet-derived growth factor receptor alpha (Homo sapiens) (P16234 whole entry): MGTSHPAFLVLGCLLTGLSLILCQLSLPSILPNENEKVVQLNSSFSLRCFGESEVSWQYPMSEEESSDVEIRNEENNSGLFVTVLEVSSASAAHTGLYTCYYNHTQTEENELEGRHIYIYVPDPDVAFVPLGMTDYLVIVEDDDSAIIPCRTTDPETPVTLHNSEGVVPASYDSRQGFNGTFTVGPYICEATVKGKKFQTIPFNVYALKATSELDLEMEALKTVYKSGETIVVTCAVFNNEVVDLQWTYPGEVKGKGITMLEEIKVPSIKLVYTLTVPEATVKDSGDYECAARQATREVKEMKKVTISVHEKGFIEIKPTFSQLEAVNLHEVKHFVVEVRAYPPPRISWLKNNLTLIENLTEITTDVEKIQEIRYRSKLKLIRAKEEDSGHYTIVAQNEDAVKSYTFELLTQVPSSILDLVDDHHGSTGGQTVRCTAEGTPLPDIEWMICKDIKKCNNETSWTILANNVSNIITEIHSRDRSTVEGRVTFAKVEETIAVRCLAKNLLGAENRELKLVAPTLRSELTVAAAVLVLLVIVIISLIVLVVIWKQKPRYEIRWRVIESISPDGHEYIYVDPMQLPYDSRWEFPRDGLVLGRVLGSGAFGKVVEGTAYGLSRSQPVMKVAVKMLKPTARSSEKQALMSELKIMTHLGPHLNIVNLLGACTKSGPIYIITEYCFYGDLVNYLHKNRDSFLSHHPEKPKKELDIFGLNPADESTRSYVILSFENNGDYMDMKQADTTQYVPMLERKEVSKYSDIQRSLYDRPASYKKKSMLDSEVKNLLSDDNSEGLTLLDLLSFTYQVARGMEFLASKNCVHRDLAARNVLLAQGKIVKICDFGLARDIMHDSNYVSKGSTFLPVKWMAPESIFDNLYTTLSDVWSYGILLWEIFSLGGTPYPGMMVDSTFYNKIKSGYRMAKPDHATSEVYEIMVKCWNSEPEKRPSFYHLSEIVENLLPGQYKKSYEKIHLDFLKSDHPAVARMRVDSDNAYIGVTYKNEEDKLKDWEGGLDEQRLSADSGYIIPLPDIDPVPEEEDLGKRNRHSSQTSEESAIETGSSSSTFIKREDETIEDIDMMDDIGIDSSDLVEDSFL

Consider `NC(=O)c1ccc(-c2cc(-c3ccccc3)cnc2N)cc1`, for which the IC50 (as a rule, the concentration that gives 50% inhibition) in assay [1] was found to be 5150 nM.

For the compound `COc1cc2ncnc(Nc3cc(Br)c(O)c(Br)c3)c2cc1OC`, half-maximal inhibition in assay [1] (IC50) was put at 120 nM.

As to `c1ccc(-c2cnc3ccc(NCCc4ccccn4)nn23)cc1`, the half-maximal inhibitory concentration (IC50) in [1] was determined as 4280 nM.

As for `Brc1cccc(Nc2ncnc3cc4nc[nH]c4cc23)c1`, in assay [1], the half-inhibitory concentration (IC50) was 2800 nM.

Turning to `OCCNc1ccc2ncc(-c3ccc(Cl)cc3)n2n1`, inhibition in assay [1] was half-maximal at 2930 nM (IC50).

Take `CC(C)CNc1nn2c(-c3ccncc3)cnc2s1`: in assay [1], the 50% inhibitory concentration (IC50) worked out at 6180 nM.

`CNc1cc2c(Nc3cccc(Br)c3)ncnc2cn1` gave a 50% inhibitory concentration (IC50) in assay [1] of 1700 nM.

On to `NC(=O)c1ccc(Nc2ncnc3[nH]cnc23)cc1`, for which the IC50 in assay [1] was 160 nM.

In assay [1], `Clc1ccc(Nc2ncnc3[nH]ncc23)cc1` registered an IC50 of 580 nM.

In turn, `CNc1ccc2ncc(-c3ccc(F)cc3)n2n1` returned a half-inhibitory concentration (IC50) in [1] of 4050 nM.

Compound `Fc1cccc(Nc2ncnc3n[nH]cc23)c1` returned a concentration for half-maximal inhibition (IC50) in [1] of 1090 nM.

For the compound `CCNc1nc(C)c(-c2ccnc(Nc3ccc(N4CCNCC4)cc3)n2)s1`, the inhibition (as a rule, the relative decrease from the control value, in per cent) worked out at 97% in assay [2] and 80% in assay [3].

In the case of `COCCNc1ccc2ncc(-c3ccc(F)cc3)n2n1`, the IC50 in assay [1] came to 4090 nM.

`COc1cc2ncnc(Nc3cccc(Br)c3)c2cc1OC` returned an IC50 in assay [1] of 630 nM.

Take `c1cc(-c2cc(C3CCNCC3)[nH]n2)ccn1`: the figures for the half-inhibitory concentration (IC50) in [1] and in assay [4] were 646 nM and 575 nM, respectively.

As to `COC(=O)c1ccc(Nc2[nH]cnc3ncnc2-3)cc1`, in [1], the half-inhibitory concentration (IC50) came to 850 nM.

For the compound `COc1cc2ncnc(Nc3cccc(Cl)c3)c2cc1OC` [TYRPHOSTIN AG-1478], 530 nM corresponded to half-maximal inhibition in [1] (IC50).

In the case of `c1ccc2cc(Nc3ncnc4[nH]ncc34)ccc2c1`, in assay [1], half-maximal inhibition (IC50) required 1350 nM.

As for `OCCCNc1ccc2ncc(-c3ccc(F)cc3)n2n1`, the IC50 in assay [1] is 2410 nM.

The compound `Fc1ccc(Nc2ncnc3[nH]cnc23)cc1` gave a concentration for half-maximal inhibition (IC50) in assay [1] of 1030 nM.

In the case of `c1cc(-c2cc(C3CCNCC3)n[nH]2)ccn1`, the inhibition is 87% in assay [2]; 0% in assay [5]; 3% in assay [6]; 9% in assay [7]; 10% in assay [8]; 0% in assay [9]. Besides, the inhibition was found to be 1% in assay [10]; 0% in assay [11]; 15% in [12]; 8% in assay [13]; 0% in [14]; 3% in assay [15]. In addition, the inhibition worked out at 6% in [16]; 0% in assay [17]; 7% in assay [18]; 5% in assay [19]; 1% in [20]; 0% in assay [21]. In addition, the inhibition in [22] was found to be 2%; in assay [23], 1%; in assay [24], 4%; in assay [25] it was 1%; in assay [26] it was 11%; in assay [27] it was 7%. The inhibition in [28] was determined as 0%.

In assay [1], `c1cc(-c2cnc3sc(NCC4CC4)nn23)ccn1` yielded a concentration for half-maximal inhibition (IC50) of 1710 nM.

The compound `CNc1ccc2ncc(-c3cccc(O)c3)n2n1` returned a concentration for half-maximal inhibition (IC50) in assay [1] of 1530 nM.

With `COCCNc1ccc2ncc(-c3ccc(Cl)cc3)n2n1`, the IC50 in assay [1] was determined as 1620 nM.

As to `OCCCNc1ccc2ncc(-c3ccccc3F)n2n1`, the IC50 in assay [1] was determined as 3240 nM.

As for `Brc1ccc(Nc2ncnc3[nH]ncc23)cc1`, in assay [1], the concentration for half-maximal inhibition (IC50) came to 1560 nM.

Regarding `c1cnn2c(-c3ccncc3)cnc2c1`, it took 3800 nM to reach half-maximal inhibition in assay [1] (IC50).

`O=c1[nH]cnc2cc3n[nH]cc3cc12`: the IC50 in assay [1] turned out to be 8170 nM.
